# Assay results pooled from the literature.
# Each line is one published result; the experiments were not run side by side.
# Cacna1b: Voltage-dependent N-type calcium channel subunit alpha-1B (Cacna1b, Rattus norvegicus, UniProt Q02294)
# SIRT6: NAD-dependent protein deacylase sirtuin-6 (SIRT6, Homo sapiens, UniProt Q8N6T7)
SMILES,target,read-out,action,method,cell line,tested at,inhibition [%]
O=C(c1ccc(F)cc1)N(Cc1ccccc1)C1CCCCC1,Cacna1b,cell-free assay,,,,10 µM,5
NC(=O)c1ccc(C(=O)NOCc2ccccc2Br)cc1,SIRT6,enzyme activity,inhibitor,fluorescence,,100 µM,79.7
O=C(Nc1ccc(S(=O)(=O)N2CCC(Cl)CC2)cc1)c1ccc([N+](=O)[O-])o1,"Voltage-dependent L-type calcium channel subunit alpha-1C (Cacna1c, Rattus norvegicus, UniProt P22002)",ligand displacement,,radioligand,,10 µM,24
C/C(=C\C(=O)OCCCCCCCCC(=O)O)C[C@@H]1OC[C@H](C[C@@H]2O[C@H]2[C@@H](C)[C@H](C)O)[C@@H](O)[C@H]1O,"C-C chemokine receptor type 5 (CCR5, Homo sapiens, UniProt P51681)",calcium signal,antagonist,,U87/CD4/CCR5,20 µM,76
NC(=O)c1ccc(C(=O)NOCc2ccc(Oc3ccccc3)cc2)cc1,SIRT6,enzyme activity,inhibitor,fluorescence,,100 µM,89.1
CC/C(=N\NC(=O)NCc1cccc(O)c1)c1ccc(O)c(C)c1O,"ALK tyrosine kinase receptor (ALK, Homo sapiens, UniProt Q9UM73, G1202R)",enzyme activity,inhibitor,,,0.1 µM,-1.5
CCN(Cc1ccccc1C(F)(F)F)C(=O)C1CCN(S(=O)(=O)c2ccc3[nH]ncc3c2)CC1,Cacna1b,ligand displacement,,radioligand,,10 µM,2
COc1ccc(CONC(=O)c2ccc(C(N)=O)cc2)cc1,SIRT6,enzyme activity,inhibitor,fluorescence,,100 µM,78.2
Ic1cccc2cnccc12,"Poly [ADP-ribose] polymerase 2 (PARP2, Homo sapiens, UniProt Q9UGN5)",enzyme activity,inhibitor,,,10 µM,40
